Assay results collected from several papers.
Lines come from different studies, so protocols differ.
Target: RAC-alpha serine/threonine-protein kinase (AKT1, Homo sapiens, UniProt P31749)

Cc1c(NC(=O)c2cc(C(N)=O)nc3cc(F)ccc23)c(C(F)(F)F)nn1Cc1ccc(C#N)cc1
remaining binding (cell-free assay; competition with immobilised ligand; 1 µM): 91%

CC(C)(O)[C@H]1CC[C@H](Nc2ccc3ncc(-c4cccc(C(F)(F)F)c4)n3n2)CC1
remaining activity (enzyme activity; inhibitor; 1 µM): 93.2%

CN1CC(Oc2cnc(C#N)cc2-c2ccn3nc(NC(=O)C4CC4)cc3c2)C1
inhibition (enzyme activity; inhibitor; 1 µM): -4%

CCS(=O)(=O)c1cc2cc(C[C@@](O)(CC(C)(C)c3ccc(F)cc3C(N)=O)C(F)(F)F)[nH]c2cn1
remaining binding (cell-free assay; competition with immobilised ligand; 1 µM): 86%

CNC(=O)c1cc(Oc2ccc(NC(=O)Nc3ccc(Cl)c(C(F)(F)F)c3)cc2)ccn1
inhibition (enzyme activity; inhibitor; 10 µM): -3%

CN(C)C1CCN(CC#Cc2nn(C3CCCC3)c3nc(NCc4ccccc4)ncc23)C1 (stereo not drawn)
inhibition (enzyme activity; inhibitor; FRET; 10 µM): 7%

CCN(CC)c1ccc(C2=NNC(=O)CC2C)cc1[N+](=O)[O-] (stereo not drawn)
remaining activity (enzyme activity; inhibitor; 10 µM): 81%

Cc1sc(C(=O)NC2COC2)cc1-n1cc(NC(=O)Nc2c(F)cccc2Cl)cn1
remaining activity (enzyme activity; inhibitor; 10 µM): 105%

Cc1ccc(C(=O)NCc2ccsc2)cc1C#Cc1cn(C(C)C)c2ncnc(N)c12
activity vs control (enzyme activity; inhibitor; 1 µM): 94%

Cn1cncc1C1=CN(c2ncnc3[nH]cnc23)CCS1
inhibition (enzyme activity; inhibitor; radiometric; 50 nM): 25.1%

Oc1cccc(-c2nc(N3CCOCC3)c3oc4ncccc4c3n2)c1
remaining signal (cell-free assay; 0.5 µM): 95.3%

Cc1ccc(C(=O)Nc2ccc(CN3CCN(C)CC3)c(C(F)(F)F)c2)cc1C#Cc1cnc2cccnn12
remaining activity (enzyme activity; inhibitor; 23.5 nM): 65%

CC(C)(C)c1nc2c(s1)c1nc(N)ncc1c1ccc(NS(=O)(=O)c3c(F)cccc3F)c(F)c12
remaining activity (enzyme activity; inhibitor; radiometric; 1 µM): 88%

O=S(=O)(NCCNC/C=C/c1ccc(Br)cc1)c1cccc2cnccc12
remaining signal (cell-free assay; 0.5 µM): 41.6%

CC/C(=N\NC(=O)NCc1cccc(O)c1)c1ccc(O)c(C)c1O
inhibition (enzyme activity; inhibitor; 0.1 µM): 0.1%

COc1cc2ncnc(Nc3ccc(Oc4ccccc4)cc3C)c2cc1OC
inhibition (enzyme activity; inhibitor; 1 µM): 0%

COc1cc(Nc2cnc(C#N)c(O[C@H](C)CN(C)C)n2)ncc1-c1cnn(C)c1
remaining activity (enzyme activity; inhibitor; radiometric; 1 µM): 98%

O=C(Nc1cnn(-c2csc(C(=O)NC3COC3)c2)c1)Nc1ccccc1Cl
remaining activity (enzyme activity; inhibitor; 5 µM): 95.4%

Cc1ccc(NC(=O)c2ccc(C)c(C(F)(F)F)c2)cc1C#Cc1nn(C2CCC(O)CC2)c2ncnc(N)c12 (stereo not drawn)
remaining signal (cell-free assay; 10 µM): 101%

Nc1nc(NC2CCCCC2)sc1C(=O)c1ccccc1
remaining activity (enzyme activity; inhibitor; 10 µM): 85%

Oc1cccc(-c2nc(N3CCOCC3)c3oc4ncccc4c3n2)c1
remaining activity (enzyme activity; inhibitor; 10 µM): 78%

Cc1ccc(Nc2nccc(N(C)c3ccc4c(C)n(C)nc4c3)n2)cc1S(N)(=O)=O
inhibition (enzyme activity; inhibitor; 0.3 µM): -7%

O=C1CCc2cc(Nc3cc(OC4CCOCC4)c([N+](=O)[O-])cc3Cl)ccc2N1
remaining binding (cell-free assay; competition with immobilised ligand; 1 µM): 98%

CCOc1cc(-c2nncn2C)ccc1Nc1ncc2cc(C)nc(NCC(C)(C)C)c2n1
inhibition (enzyme activity; inhibitor; FRET; 1 µM): < 15%

Cc1cc(NC(=O)c2cccc3cc(-c4cccc5[nH]nc(N)c45)ccc23)ccc1F
activity vs control (enzyme activity; inhibitor; 0.1 µM): 107%

CC(C)c1ccc(NC(=O)c2cccs2)c(-c2nc3ccccc3[nH]c2=O)c1
activity vs control (enzyme activity; inhibitor; 1 µM): 120%

CC1=C(C#N)[C@@H](c2ccc3[nH]nc(C)c3c2)C(C#N)=C(c2ccc(Cl)cc2)N1
remaining binding (cell-free assay; competition with immobilised ligand; 1 µM): 100%

CS(=O)(=O)Nc1cccc(-c2csc(NC(=O)CSc3nc4nccnc4c(=O)n3CCc3ccccc3)n2)c1
inhibition (enzyme activity; inhibitor; 10 µM): 1%

Cc1c[nH]c2nccc(Oc3c(F)cc(Nc4cc(Cl)nc(N)n4)cc3F)c12
remaining binding (cell-free assay; competition with immobilised ligand; 0.1 µM): 100%

FC(F)(F)Oc1cccc(-c2cnc3ccc(-c4ccncc4)nn23)c1
activity vs control (enzyme activity; inhibitor; radiometric; 1 µM): 90%

CCCOc1ccc([C@H]2[C@H](C(=O)O)[C@@H](c3ccc4c(c3)OCO4)CN2CC(=O)Nc2c(CC)cccc2CC)cc1
remaining binding (cell-free assay; competition with immobilised ligand; 1 µM): 97%

Cn1cnc(Br)c1C1=CN(c2ncnc3[nH]cnc23)CCS1
inhibition (enzyme activity; inhibitor; radiometric; 2 µM): 84.3%

C[C@@H]1CCN(C(=O)CC#N)C[C@@H]1N(C)c1ncnc2[nH]ccc12
remaining signal (cell-free assay; inhibitor; 0.5 µM): 90.3%

CNCc1ccccc1-c1csc([C@@H](C)Nc2nc(C)nc3cc(OC)c(OC)cc23)c1
remaining binding (cell-free assay; competition with immobilised ligand; 1 µM): 100%

O=C1Nc2ccc(Cl)cc2C1=Cc1cc(Cl)c(O)c(Cl)c1
remaining signal (cell-free assay; 0.5 µM): 97.9%

COc1ccc2c(c1)O[C@@H](c1ccc(OC)c(OC)c1)C[C@H]2NC(=O)C1(c2ccc3c(c2)OC(F)(F)O3)CC1
remaining binding (cell-free assay; competition with immobilised ligand; 1 µM): 100%
